Bioassay records from PubChem.
Hits are enriched below; roughly 4.9% of the tested compounds scored in any of these assays.
NF-kB neuron act: activators of NF-kB expression in neurons, primary screen, cell-based, HTS; human neuronal cells, NF-kB reporter expression; active compounds read high; fold change at 12.5 µM; hit rate 1.6% among 190,000; in the data active = fold change above about 3.3
STAT3 blocker: IL-6 driven STAT3 reporter inhibitors, primary screen, U3A cells, luciferase, luminescence, MLSCN library. hit rate 0.89% among 190,000. inhibition, % at 5.5 µM. IL-6 STAT3-luciferase reporter; host cell line lacks STAT1. AID 862, 2007;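 active = inhibition above the mean inhibition across all screened compounds plus 3 SD, cut at about 44% in these data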
STAT3 activator: IL-6 driven STAT3 reporter potentiators, primary screen, U3A cells, luciferase, luminescence, MLSCN library. IL-6 STAT3-luciferase reporter; 100% = signal with IL-6 EC80 alone. activation (% of control), % at 5.6 µM. hit rate 0.91% among 190,000. AID 871, 2007;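 active = activation above the screen-wide mean of compound activation plus 3 SD, cut at about 130% in these data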
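Material: STAT3-luciferase reporter U3A cells. Controls: IL-6-treated wells, 100% activation. Read-out: % activation versus median of IL-6-stimulated wells. Probe or stimulus: IL-6 stimulus at 33 ng/mL final. Timing: compound 1 h, then IL-6 6 h at 37 °C. Signal: reporter luminescence signal.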
STAT1 act: STAT1 signaling activators, primary screen, cell-based, HTS, luciferase reporter; NIH 3T3 STAT1-luciferase reporter, IFN-gamma, luminescence; 100% = IFN-gamma alone, no compound; activation (% of control), % at 5.5 µM; hit rate 2.6% among 200,000;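 active = activation above the screen-wide mean activation plus 3 SD, cut at about 130% in these data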
APP 5'UTR act: activators of APP 5'UTR luciferase reporter, primary screen, SH-SY5Y cells; activation, % at 2 µM; SH-SY5Y APP 5'UTR luciferase reporter, luminescence; zero percent = DMSO vehicle wells; AID 1276, 2008; hit rate 1% among 190,000;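 active = activation above a set limit, based on mean plus 3 SD of controls, cut at about 140% in these data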
STAT1 inh: STAT1 signaling inhibitors, primary screen, cell-based, HTS, luciferase reporter | NIH 3T3 STAT1-luciferase reporter, IFN-gamma, luminescence | hit rate 0.35% among 200,000 | AID 920, 2007 | inhibition, % at 5.5 µM;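 active = inhibition above a set limit, the mean inhibition across all tested compounds plus 3 SD, cut at about 34% in these data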
Hits are given with their value; i = inactive; nt = no result shown.

SMILES	NF-kB neuron act	STAT3 blocker	STAT3 activator	STAT1 act	APP 5'UTR act	STAT1 inh
N=c1c2cn[nH]c2nc(SCC(=O)c2ccc(Br)cc2)n1-c1ccc(Br)cc1	i	i	i	i	i	i
CN(Cc1cnn(C)c1)S(=O)(=O)c1cccc([N+](=O)[O-])c1	i	i	i	i	i	i
Clc1ccc(-n2cc(COCc3ccccc3)nn2)cc1	4.1	i	i	i	170	i
C/C(=C\C(=O)c1cccnc1)Nc1ccc(O)cc1	i	i	i	i	nt	i
Cc1ccc(NC(=O)c2ccc(F)cc2)nc1	i	i	i	132	i	i
Cc1ccc(C(=O)/C=C/c2c[nH]c3ccccc23)cc1	3.5	i	i	i	i	i
CC(=O)c1cc2c(C)c(C(=O)c3ccccc3)oc2cc1O	4	i	i	i	156	i
CN(C)c1ccc(/C=C/C(=O)c2ccccc2O)cc1	3.5	i	i	i	137	i
NC(=S)Cc1nc2n(n1)Cc1ccccc1-2	i	i	i	i	i	i
CCOc1cc(/C=N/O)ccc1OS(=O)(=O)c1ccc(C)cc1	i	i	i	i	i	i
COc1cc(C(=S)N2CCOCC2)ccc1OC(=O)c1cc([N+](=O)[O-])c(C)c([N+](=O)[O-])c1	i	i	i	i	i	i
O=C(CSc1ccccn1)N/N=C/C=C/c1ccccc1	i	i	i	i	i	i
CC(C)c1nnc(NC(=O)c2cccs2)s1	i	i	i	129.2	nt	i
O=C(N/N=C/c1cn(-c2ccccc2)nc1-c1cc2ccccc2o1)c1ccncc1	i	i	i	144	188	i
Cc1nn(C)c(C)c1CNC(=O)c1cnn2c1NC(c1ccccc1)CC2C(F)(F)F (configuration not stated)	i	i	i	i	i	i
Cc1c(C(=O)OC2CCCC2)[nH]c2c1C(=O)CC(c1ccco1)C2 (configuration not stated)	4.34	i	i	i	i	i
Cc1cccc(Nc2ncnc3nc[nH]c23)c1	i	i	i	i	i	i
O=C(C1CC(c2ccc(F)cc2)=NO1)N1CCCCC1 (configuration not stated)	i	i	i	131.6	i	i
Cc1cccn2cc(-c3ccc(F)cc3)nc12	5.8	i	i	130	i	i
NC(=O)C1CCN(c2ncnc3c(-c4ccccc4)nsc23)CC1	i	i	i	139	i	i
O=C1CCCc2nc(N3CCc4ccccc43)ncc21	8.02	i	i	150.0	i	i
Cc1ccccc1-n1c(SC2CCOC2=O)nnc1-c1ccncc1 (configuration not stated)	i	i	i	i	i	i
COc1ccc(C2C(C(C)=O)=C(O)C(=O)N2c2nccs2)c(OC)c1 (configuration not stated)	i	i	i	i	i	i
Cn1c(NC(=O)/C=C/c2ccccc2)cc(=O)n(C)c1=O	i	i	i	139	i	i
O=[N+]([O-])c1ccc(Nc2ccc3ccccc3c2)nc1	i	i	i	133	i	i
SMILES	NF-kB neuron act	STAT3 blocker	STAT3 activator	STAT1 act	APP 5'UTR act	STAT1 inh
O=C(O)c1ccccc1NN=C1CCCCC1	3.4	i	i	138	i	i
CC(C)(C(=O)c1ccccc1)/[N+]([O-])=C/c1ccccc1F	nt	i	i	i	i	i
O=C(/C=C/c1ccc2c(c1)OCO2)Nc1nc(-c2ccc(F)cc2F)cs1	i	i	i	i	i	i
O=C(Nc1ncc(Cc2ccccc2)s1)C1CCCO1 (configuration not stated)	4.1	i	i	i	i	i
COC(=O)C(C)n1cnc2c(cnn2-c2ccc(Cl)cc2)c1=O (configuration not stated)	i	i	i	129	i	i
Cc1ccc(C(=O)C2=C(O)C(=O)N(Cc3ccccc3)C2c2cccnc2)o1 (configuration not stated)	i	i	i	i	i	36.6
COc1cc(SC)ccc1C(=O)Nc1ccccc1	3.7	i	i	135	i	i
O=C(Nc1ccc(F)cc1)c1cnc(-c2ccccc2)nc1-c1ccccc1	i	i	i	133	i	i
Cn1nc(-c2ccc(Cl)cc2)nc2c(=O)n(C)c(=O)nc1-2	i	74	i	i	i	88
COCCn1c(N/N=C(C)/C=C/c2ccccc2)nc2c1c(=O)[nH]c(=O)n2C	i	i	i	i	i	i
COCCn1c(C)cc(C(=O)COC(=O)c2cc3c(s2)CCC3)c1C	i	i	i	135.9	i	i
COc1cc2c(cc1OC)C(c1ccc3c(c1)OCO3)C1=C(CC(C)(C)CC1=O)N2 (configuration not stated)	i	i	i	i	i	i
CCCSc1nc2ccsc2c(=O)n1CC	i	i	i	i	i	i
CC(C)(C)c1ccc(C(=O)Nc2ccc(CC(=O)O)cc2)o1	i	83	i	i	nt	54
Cn1ncc([N+](=O)[O-])c1C(=O)N1CCOCC1	i	i	i	i	i	i
CCCCCOC(=O)NCC(O)c1ccccc1 (configuration not stated)	i	i	i	144.3	i	i
CCn1c(/C=C/c2c[nH]c3ccccc23)nc2ccccc2c1=O	3.4	i	i	148	182	i
Cc1nc(NC(=O)c2ccc([N+](=O)[O-])cc2Cl)sc1C(=O)N(C)C	i	i	i	i	i	i
NC(=O)C1CCN(c2nc(-c3ccc(Br)cc3)cs2)CC1	i	i	i	131	i	i
COc1ccc(N2C(=O)CCC(C(=O)N3CCN(c4ccccn4)CC3)C2c2ccc(F)cc2)cc1 (configuration not stated)	i	i	i	i	i	i
Cc1cc(/C=N\NC(=O)c2cccs2)c(C)n1-c1ccc2ncccc2c1	i	i	i	130.2	i	i
CN(/N=C/c1cccnc1)c1cnc2ccccc2n1	i	i	151.5	172.4	170.4	i
c1ccc(CSc2nnc(NC3=NCCCCC3)s2)cc1	i	i	i	139.6	i	i
CCOC(=O)Cn1c(-c2ccccc2)nc2ccccc2c1=O	i	i	i	129.1	i	i
Cc1cc(C(=O)CSc2nnnn2C)c(C)n1-c1ccc2c(c1)OCCO2	i	i	i	138	i	i
SMILES	NF-kB neuron act	STAT3 blocker	STAT3 activator	STAT1 act	APP 5'UTR act	STAT1 inh
COc1ccc2[nH]c(-c3ccc(C)cc3)cc(=O)c2c1	4.2	i	i	i	i	i
CC(=O)Nc1ccc(C(=O)Nc2nc(-c3cccnc3)cs2)cc1	i	i	i	i	i	i
COc1cc2cc(CN(Cc3cccs3)C(=S)Nc3ccccc3)c(=O)[nH]c2cc1OC	i	i	i	i	i	i
COc1cccc(N=Nc2c(N)[nH]n3c(=O)c4c(nc23)CCCC4)c1	i	i	i	i	i	i
Cc1ccc(C)c(C(=O)CN2C(=O)NC3(CCC(C)CC3)C2=O)c1 (configuration not stated)	i	i	i	i	i	i
COc1cccc(CN2CCN(Cc3nc(C(C)C)cs3)CC2CCO)c1 (configuration not stated)	i	i	i	i	i	i
NC(=O)C(=O)N/N=C1\CCc2ccccc21	i	i	i	131.3	i	i
CCOC(=O)Nc1cc(C)ccc1OC	i	i	i	i	i	i
CCOc1cccc2cc(C(=O)Nc3nccs3)c(=O)oc12	i	i	i	i	i	i
